Measurements as given in ChEMBL document CHEMBL1149664, “Anthranilamide inhibitors of factor Xa” (2007).

Tests used:
[1] = target: Prothrombin (Homo sapiens) (UniProt P00734); test: Inhibition of human factor 2a
Summary of the method: (§1)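 Values are reported as an apparent association constant (Kassoc) between enzyme and inhibitor, in 10^6 L/mol.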

[2] = target: Coagulation factor X (Homo sapiens) (UniProt P00742); test: Inhibition of human factor 10a; summary of the method: as §1
[3] = test system: Plasma; test: Anticoagulant potency in human citreated plasma assessed as concentration required to double activated partial thromboplastin time; assay type: functional
[4] = test system: Plasma; test: Anticoagulant potency in human citreated plasma assessed as concentration required to double prothrombin time; assay type: functional

Sequence of Coagulation factor X (Homo sapiens) (P00742 41-179 limits assumed): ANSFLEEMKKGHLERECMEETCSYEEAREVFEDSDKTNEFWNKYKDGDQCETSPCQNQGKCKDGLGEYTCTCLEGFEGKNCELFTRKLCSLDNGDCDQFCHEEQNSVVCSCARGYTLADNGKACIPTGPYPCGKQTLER
Sequence of Coagulation factor X (Homo sapiens) (P00742 235-488 limits assumed): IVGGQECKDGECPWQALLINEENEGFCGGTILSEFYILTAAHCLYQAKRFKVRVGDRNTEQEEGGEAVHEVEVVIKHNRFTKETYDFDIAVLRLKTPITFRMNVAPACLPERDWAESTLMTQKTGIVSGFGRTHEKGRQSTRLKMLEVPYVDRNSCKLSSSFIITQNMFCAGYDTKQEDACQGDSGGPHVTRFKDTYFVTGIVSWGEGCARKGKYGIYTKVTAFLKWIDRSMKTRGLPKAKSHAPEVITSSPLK

| Kapp [1] | Kapp [2] | Structure (SMILES) | Activity [3] | Activity [4] |
| --- | --- | --- | --- | --- |
| 17 10^6L/mol | 709 10^6L/mol | NCCCOc1cc(N2CCSCC2)ccc1C(=O)Nc1ccccc1C(=O)Nc1ccc(Cl)cn1 | 0.69 µM | 0.61 µM |
| 60 10^6L/mol | 176 10^6L/mol | CN(C)CC(=O)N1CCC(Oc2cc(C(C)(C)C)ccc2C(=O)Nc2ccccc2C(=O)Nc2ccc(Cl)cn2)CC1 | – | – |
| 145 10^6L/mol | 170 10^6L/mol | CN(C)CCCNC(=S)N1CCC(Oc2cc(C(C)(C)C)ccc2C(=O)Nc2ccccc2C(=O)Nc2ccc(Cl)cn2)CC1 | 2.9 µM | 2.9 µM |
| 2 10^6L/mol | 82 10^6L/mol | CN1CCN(c2ccc(C(=O)Nc3ccccc3C(=O)Nc3ccc(Cl)cn3)c(OCCCN)c2)CC1 | – | – |
| 67 10^6L/mol | 219 10^6L/mol | CC(C)(C)c1ccc(C(=O)Nc2ccccc2C(=O)Nc2ccc(Cl)cn2)c(OCC2CCCCN2)c1 (stereo not drawn) | 1.4 µM | 1.4 µM |
| 34 10^6L/mol | 733 10^6L/mol | CC(C)(C)c1ccc(C(=O)Nc2ccccc2C(=O)Nc2ccc(Cl)cn2)c(OC2CCN(C(=S)NCc3cccnc3)CC2)c1 | 13.4 µM | 21.8 µM |
| – | 7 10^6L/mol | COc1ccc(NC(=O)c2ccccc2NC(=O)c2ccc(C(C)C)cc2)cc1 | – | – |
| 5.8 10^6L/mol | 516 10^6L/mol | NCCCOc1cc(N2CCOCC2)ccc1C(=O)Nc1ccccc1C(=O)Nc1ccc(Cl)cn1 | 0.26 µM | 0.34 µM |
| – | 0.03 10^6L/mol | COc1ccc(C(=O)Nc2ccccc2C(=O)Nc2ccc(C(C)(C)C)cc2)cc1 | – | – |
| 23 10^6L/mol | 450 10^6L/mol | CC(C)(C)c1ccc(C(=O)Nc2ccccc2C(=O)Nc2ccc(Cl)cn2)c(OC2CCN(Cc3ccsc3)CC2)c1 | 14.8 µM | 20 µM |
| 61 10^6L/mol | 1630 10^6L/mol | CN1CCC(Oc2cc(C(C)(C)C)ccc2C(=O)Nc2ccccc2C(=O)Nc2ccc(Cl)cn2)CC1 | 0.93 µM | 1.1 µM |
| 17 10^6L/mol | 323 10^6L/mol | NCCCOc1cc(N2CCCCC2)ccc1C(=O)Nc1ccccc1C(=O)Nc1ccc(Cl)cn1 | 1 µM | 0.93 µM |
| 30 10^6L/mol | 1940 10^6L/mol | CCCN1CCC(Oc2cc(C(C)(C)C)ccc2C(=O)Nc2ccccc2C(=O)Nc2ccc(Cl)cn2)CC1 | 3.1 µM | 3.3 µM |
| 152 10^6L/mol | 1440 10^6L/mol | CC(C)(C)c1ccc(C(=O)Nc2ccccc2C(=O)Nc2ccc(Cl)cn2)c(OCCCN)c1 | 0.85 µM | 0.79 µM |
| 24 10^6L/mol | 8970 10^6L/mol | CN1CCCN(c2ccc(C(=O)Nc3ccccc3C(=O)Nc3ccc(Cl)cn3)c(OCCCN)c2)CC1 | 0.1 µM | – |
| 72 10^6L/mol | 1160 10^6L/mol | CC(C)(C)c1ccc(C(=O)Nc2ccccc2C(=O)Nc2ccc(Cl)cn2)c(OC2CCN(Cc3ccccc3C(=O)O)CC2)c1 | 0.57 µM | 1 µM |
| 6 10^6L/mol | 69 10^6L/mol | CC(C)(C)OC(=O)N1CCC(Oc2cc(C(C)(C)C)ccc2C(=O)Nc2ccccc2C(=O)Nc2ccc(Cl)cn2)CC1 | 55 µM | 64 µM |
| 54 10^6L/mol | 2160 10^6L/mol | CC(C)(C)c1ccc(C(=O)Nc2ccccc2C(=O)Nc2ccc(Cl)cn2)c(OC2CCN(Cc3ncc[nH]3)CC2)c1 | 1.8 µM | 2.6 µM |
| 24 10^6L/mol | 3080 10^6L/mol | COCCN1CCC(Oc2cc(C(C)(C)C)ccc2C(=O)Nc2ccccc2C(=O)Nc2ccc(Cl)cn2)CC1 | 2.1 µM | 2.1 µM |
| 0.14 10^6L/mol | 2.9 10^6L/mol | CC(C)(CNC(=O)OC(C)(C)C)COc1cc(C(C)(C)C)ccc1C(=O)Nc1ccccc1C(=O)Nc1ccc(Cl)cn1 | >70 µM | >70 µM |

| Kapp [1] | Kapp [2] | Structure (SMILES) | Activity [3] | Activity [4] |
| --- | --- | --- | --- | --- |
| 3.9 10^6L/mol | 3.1 10^6L/mol | CC(C)(C)OC(=O)N1CCCCC1COc1cc(C(C)(C)C)ccc1C(=O)Nc1ccccc1C(=O)Nc1ccc(Cl)cn1 (stereo not drawn) | >70 µM | >70 µM |
| 40 10^6L/mol | 3010 10^6L/mol | NCCCOc1cc(N2CCCC2)ccc1C(=O)Nc1ccccc1C(=O)Nc1ccc(Cl)cn1 | 0.41 µM | 0.41 µM |
| 4 10^6L/mol | 714 10^6L/mol | CC(C)(C)c1ccc(C(=O)Nc2ccccc2C(=O)Nc2ccc(Cl)cn2)c(OC2CCN(C(=O)CCC(=O)O)CC2)c1 | 6.1 µM | 5.3 µM |
| 134 10^6L/mol | 448 10^6L/mol | CC(C)(C)c1ccc(C(=O)Nc2ccccc2C(=O)Nc2ccc(Cl)cn2)c(OC2CCN(C(=O)Cn3cnnn3)CC2)c1 | 8 µM | 10 µM |
| 27 10^6L/mol | 307 10^6L/mol | CC(C)(C)c1ccc(C(=O)Nc2ccccc2C(=O)Nc2ccc(Cl)cn2)c(OC2CCN(C(=O)Nc3ccccc3F)CC2)c1 | 21.5 µM | 30.2 µM |
| 114 10^6L/mol | 1110 10^6L/mol | CC(C)(C)c1ccc(C(=O)Nc2ccccc2C(=O)Nc2ccc(Cl)cn2)c(OC2CCNCC2)c1 | 0.85 µM | 0.88 µM |
| – | 0.5 10^6L/mol | CC(C)(C)c1ccc(C(=O)Nc2ccccc2C(=O)Nc2ccc(Cl)cc2)cc1 | – | – |
| – | 5 10^6L/mol | COc1ccc(NC(=O)c2ccccc2NC(=O)c2ccc(C(C)(C)C)cc2)cc1 | – | – |
| 0.2 10^6L/mol | 54 10^6L/mol | CC(C)(C)OC(=O)NCCCOc1cc(C(C)(C)C)ccc1C(=O)Nc1ccccc1C(=O)Nc1ccc(Cl)cn1 | >70 µM | >70 µM |
| 37 10^6L/mol | 1370 10^6L/mol | CC(C)(C)c1ccc(C(=O)Nc2ccccc2C(=O)Nc2ccc(Cl)cn2)c(OC2CCN(CC3CC3)CC2)c1 | 2.4 µM | 2.5 µM |
| – | 1 10^6L/mol | COc1ccc(NC(=O)c2ccccc2NC(=O)c2ccc(OC)cc2)cc1 | – | – |
| – | 42 10^6L/mol | CC(C)(C)c1ccc(C(=O)Nc2ccccc2C(=O)Nc2ccc(Cl)cn2)cc1 | – | – |
| 7.3 10^6L/mol | 874 10^6L/mol | NCCCOc1cc(N2CC[C@@H](N)C2)ccc1C(=O)Nc1ccccc1C(=O)Nc1ccc(Cl)cn1 | 0.4 µM | 0.45 µM |
| 21 10^6L/mol | 513 10^6L/mol | Cn1nccc1C(=O)N1CCC(Oc2cc(C(C)(C)C)ccc2C(=O)Nc2ccccc2C(=O)Nc2ccc(Cl)cn2)CC1 | 5.7 µM | 7.6 µM |
| 0.02 10^6L/mol | 23 10^6L/mol | CC(C)(C)c1ccc(C(=O)Nc2ccccc2C(=O)Nc2ccc(Cl)cn2)c(O)c1 | >100 µM | >100 µM |
| 25 10^6L/mol | 3440 10^6L/mol | CC(C)N1CCC(Oc2cc(C(C)(C)C)ccc2C(=O)Nc2ccccc2C(=O)Nc2ccc(Cl)cn2)CC1 | 1.2 µM | 1.8 µM |
| 25 10^6L/mol | 130 10^6L/mol | NCCCOc1cc(N2CCCCCC2)ccc1C(=O)Nc1ccccc1C(=O)Nc1ccc(Cl)cn1 | 3.1 µM | 2.7 µM |
| 1100 10^6L/mol | 76 10^6L/mol | CC(C)(CN)COc1cc(C(C)(C)C)ccc1C(=O)Nc1ccccc1C(=O)Nc1ccc(Cl)cn1 | 2 µM | 1.6 µM |
| 20 10^6L/mol | 488 10^6L/mol | CC(C)(C)c1ccc(C(=O)Nc2ccccc2C(=O)Nc2ccc(Cl)cn2)c(OC2CCN(Cc3ccccc3)CC2)c1 | 28.1 µM | 44.6 µM |
